Experimental data pooled from the literature.
Each line is one published result; the experiments were not run side by side.
Target: Tyrosine-protein kinase receptor TYRO3 (TYRO3, Homo sapiens, UniProt Q06418)
One construct used (Q06418 41-890): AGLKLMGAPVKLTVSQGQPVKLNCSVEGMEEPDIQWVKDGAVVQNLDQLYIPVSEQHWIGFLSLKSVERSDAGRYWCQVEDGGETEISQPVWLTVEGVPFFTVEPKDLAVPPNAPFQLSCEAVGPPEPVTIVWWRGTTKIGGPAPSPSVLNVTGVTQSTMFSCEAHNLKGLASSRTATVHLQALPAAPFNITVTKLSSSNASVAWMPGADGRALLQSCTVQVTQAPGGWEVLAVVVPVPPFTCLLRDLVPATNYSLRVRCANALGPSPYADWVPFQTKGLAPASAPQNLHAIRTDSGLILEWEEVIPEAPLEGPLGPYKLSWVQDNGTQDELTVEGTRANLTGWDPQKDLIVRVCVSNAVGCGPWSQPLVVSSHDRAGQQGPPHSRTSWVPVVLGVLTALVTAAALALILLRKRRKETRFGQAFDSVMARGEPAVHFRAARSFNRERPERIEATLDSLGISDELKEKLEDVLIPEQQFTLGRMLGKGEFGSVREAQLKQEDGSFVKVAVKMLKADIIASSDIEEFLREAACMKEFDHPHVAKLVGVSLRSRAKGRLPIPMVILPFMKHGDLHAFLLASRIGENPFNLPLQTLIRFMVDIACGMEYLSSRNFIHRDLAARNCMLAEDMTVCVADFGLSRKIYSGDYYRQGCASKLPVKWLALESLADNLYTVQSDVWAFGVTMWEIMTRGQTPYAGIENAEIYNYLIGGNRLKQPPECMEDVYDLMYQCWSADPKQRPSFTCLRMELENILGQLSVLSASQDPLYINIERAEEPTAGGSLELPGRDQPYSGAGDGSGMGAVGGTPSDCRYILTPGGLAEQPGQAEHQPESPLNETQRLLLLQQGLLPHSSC

Structure (SMILES)	read-out	action	technique	concentration	endpoint	result
O=C1NC(=O)c2cc(Nc3ccc(F)cc3)c(Nc3ccc(F)cc3)cc21	cell-free assay			0.5 µM	remaining signal	94.8%
CNC(=O)c1cc2c(Oc3ccc(NC(=O)C4(C(=O)Nc5ccc(F)cc5)CC4)cc3)ccnc2cc1OC	enzyme activity	inhibitor	radiometric	1 µM	inhibition	100%
Cc1ccc(NC(=O)c2ccc(C)c(C(F)(F)F)c2)cc1C#Cc1nn(C2CCC(O)CC2)c2ncnc(N)c12 (centres unmarked)	cell-free assay			10 µM	remaining signal	2%
Nc1ncnc2occ(-c3ccc(NC(=O)Nc4cc(C(F)(F)F)ccc4F)cc3)c12	cell-free assay			20 µM	remaining signal	2%
Nc1cnc(N2CCc3cc(S(=O)(=O)Nc4c(F)cc(Cl)cc4F)cc(N4CCCC4=O)c32)nc1	cell-free assay		competition with immobilised ligand	1 µM	remaining binding	100%
CN1CCC2(CC1)NC(=O)c1c(c3ccc(Cl)c(Cl)c3n1C)C2C#N (racemic)	thermal stability		DSF	10 µM	ΔTm	0.7 °C
Cc1cnc(NC2CCOCC2)nc1-n1cnc(C(=O)NC(CN)c2cc(F)cc(Cl)c2)c1 (centres unmarked)	enzyme activity	inhibitor	radiometric	1 µM	remaining activity	118%
Cc1ccc(C(=O)NCc2ccsc2)cc1C#Cc1cn(C(C)C)c2ncnc(N)c12	enzyme activity	inhibitor		1 µM	activity vs control	89%
Cn1cc(Cl)c2c(Oc3c(F)cc(Nc4cc(Cl)nc(N)n4)cc3F)ccnc21	cell-free assay		competition with immobilised ligand	0.1 µM	remaining binding	80%
CC1CCCN1c1nccc(-c2cnn3ncccc23)n1 (centres unmarked)	binding			1 µM	remaining binding	79%
Cc1ccc(Nc2nccc(N(C)c3ccc4c(C)n(C)nc4c3)n2)cc1S(N)(=O)=O	cell-free assay			0.3 µM	inhibition	26%
COc1cc2ncnc(Nc3ccc(Oc4ccccc4)c(C)c3C)c2cc1OC	enzyme activity	inhibitor		1 µM	inhibition	25%
CCCCN(CCCC)C(=O)CN1C[C@@H](c2cc(OC)c3c(c2)OCO3)[C@H](C(=O)O)[C@H]1CC(C)(C)CCC	cell-free assay		competition with immobilised ligand	1 µM	remaining binding	97.1%
CC(C)(C)c1nc(-c2cccc(NS(=O)(=O)c3c(F)cccc3F)c2F)c(-c2ccnc(N)n2)s1	enzyme activity	inhibitor	radiometric	1 µM	remaining activity	90%
O=C(Nc1cnn(-c2csc(C(=O)NC3COC3)c2)c1)Nc1ccccc1Cl	enzyme activity	inhibitor		5 µM	remaining activity	75.4%
N#CCCc1ccc2c(c1)-c1[nH]c3ccc([N+](=O)[O-])cc3c1CC(=O)N2	cell-free assay			0.5 µM	remaining signal	94.8%
Cn1c2c(c3ccc(Cl)c(Cl)c31)C(C#N)C1(CCN(C(=O)OC(C)(C)C)CC1)NC2=O (racemic)	thermal stability		DSF	10 µM	ΔTm	0 °C
CC/C(=N\NC(=O)NCc1cccc(O)c1)c1ccc(O)c(C)c1O	enzyme activity	inhibitor		0.1 µM	inhibition	2.7%
O=C(N1CCS(=O)(=O)CC1)N1C[C@H](c2ccc(OC(F)(F)F)cc2)C[C@H](c2nc(C3CC3)no2)C1	cell-free assay		competition with immobilised ligand	1 µM	remaining binding	98%
CN1CC(Oc2cnc(C#N)cc2-c2ccn3nc(NC(=O)C4CC4)cc3c2)C1	enzyme activity	inhibitor		1 µM	inhibition	-2%
CCN(CC)CCNC(=O)c1c(C)[nH]c(/C=C2\C(=O)Nc3ccc(F)cc32)c1C	cell-free assay			0.3 µM	inhibition	72%
Cc1c(C(=O)O)cc(-c2ccc(C3CCNCC3)cc2)c2ccc(-c3ccc(C(F)(F)F)cc3)cc12	cell-free assay		competition with immobilised ligand	1 µM	remaining binding	100%
O=C1Nc2ccc(Cl)cc2C1=Cc1cc(Cl)c(O)c(Cl)c1	cell-free assay			0.5 µM	remaining signal	94.9%
O=C1CCc2cc(Nc3cc(OC4CCOCC4)c([N+](=O)[O-])cc3Cl)ccc2N1	cell-free assay		competition with immobilised ligand	1 µM	remaining binding	100%
COc1cc2nccc(Oc3ccc(NC(=O)c4c5n(n(-c6ccc(F)cc6)c4=O)CCCC5)cc3)c2cc1OC	enzyme activity	inhibitor		0.1 µM	inhibition	71%
C[C@@]1(Cc2ccc(C#N)cc2)C(=O)N(c2cc(Cl)cc(Cl)c2)c2ncc(C(=O)NC3(c4nc(C5CCC5)no4)CC3)n21	cell-free assay		competition with immobilised ligand	1 µM	remaining binding	100%
Cc1cc(NC(=O)c2cccc3cc(-c4cccc5[nH]nc(N)c45)ccc23)ccc1F	enzyme activity	inhibitor		0.1 µM	activity vs control	99%
Cn1c2c(Cl)c(Cl)ccc2c2cc(N)[nH]c(=O)c21	thermal stability		DSF	10 µM	ΔTm	1.1 °C
CCCOc1ccc([C@@H]2[C@@H](C(=O)O)[C@H](c3ccc4c(c3)OCO4)CN2CC(=O)Nc2c(CC)cccc2CC)cc1	cell-free assay		competition with immobilised ligand	1 µM	remaining binding	94%
